Active and inactive are the calls of the source. No cut-off for these calls is given here.
Experiments:
[1] = Selectivity index, ratio of CC50 for human MT4 cells to EC50 for wild type Human immunodeficieny virus 1 3B infected in human MT4 cells; assay type: toxicity, cell-based; conditions: read-out: Ratio CC50/EC50
How it was run: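 SI is CC₅₀ in mock-infected MT-4 cells divided by EC₅₀ against HIV-1 IIIB, both from 5-day MTT assays in triplicate wells.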

[2] = Cytotoxic activity against human MT4 cells assessed as viability of mock-infected cells after 5 days by MTT assay; assay type: cell-based
How it was run: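 Mock-infected, exponentially growing MT-4 cells (6 × 10⁵ cells/mL) were exposed to serial fivefold compound dilutions in triplicate wells. After 5 days, viability was read by MTT formazan absorbance at 540 and 690 nm. CC₅₀ is the concentration that lowered OD540 of the mock-infected control by 50%, using the median OD of three wells.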

[3] = tested on: Human immunodeficiency virus 2; experiment: Antiviral activity against wild type Human immunodeficiency virus 2 ROD infected in human MT4 cells assessed as protection against virus-induced cytotoxicity after 5 days by MTT assay; assay type: functional, organism-based; conditions: Human immunodeficiency virus 2, ISOLATE ROD, MT4, 120 h
How it was run: (§1)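 MT-4 cells, spun 5 min at 1000 rpm, were resuspended at 6 × 10⁵ cells/mL and infected with HIV-1 IIIB or HIV-2 ROD. Compounds were added at the start in serial fivefold dilutions, in triplicate wells. Viability was read by MTT reduction at 540 and 690 nm five days post-infection. EC₅₀ is the concentration giving 50% protection from viral cytopathic effect, using the median OD of three wells.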

[4] = tested on: Human immunodeficiency virus 1; experiment: Antiviral activity against wild type Human immunodeficiency virus 1 3B infected in human MT4 cells assessed as protection against virus-induced cytotoxicity after 5 days by MTT assay; assay type: functional, organism-based; conditions: MT4, 120 h; how it was run: as §1
[5] = tested on: Human immunodeficiency virus 2; experiment: Antiviral activity against Human immunodeficiency virus 2 ROD infected in human MT4 cells assessed as inhibition of viral replication; assay type: functional, organism-based; conditions: ISOLATE ROD; how it was run: as §1

Row | SMILES | selectivity ratio [1] | CC50 at 120 h [2] | EC50 [3] | EC50 [4] | inhibition [5]
1 | COc1ccc(C(=O)CSc2nc(CN3CCCc4ccccc43)c(C)c(=O)[nH]2)cc1 | 144 | 60.7 µM | > 60.7 µM | 0.42 µM | inactive
2 | CCc1c(CN2CCCc3ccccc32)nc(SCC(=O)c2ccc(F)cc2)[nH]c1=O | 273 | 156 µM | > 156 µM | 0.57 µM | inactive
3 | Cc1ccc(CSc2nc(CN3CCCc4ccccc43)c(C)c(=O)[nH]2)cc1 | ≤ 1 | ≥ 86.2 µM | > 86.2 µM | ≥ 86.2 µM | inactive
4 | CCc1c(CN2CCCc3ccccc32)nc(SCC(=O)c2ccc(OC)cc2)[nH]c1=O | 164 | 61.8 µM | > 61.8 µM | 0.38 µM | inactive
5 | CC(C)Nc1cccnc1N1CCN(C(=O)c2cc3cc(NS(C)(=O)=O)ccc3[nH]2)CC1 [DELAVIRDINE] | > 12 | > 3.83 µM |  |  | 
6 | Cc1c(CN2CCCc3ccccc32)nc(SCc2ccc([N+](=O)[O-])cc2)[nH]c1=O | 41 | 76.9 µM | > 76.9 µM | 1.88 µM | inactive
7 | N#Cc1ccc(CSc2nc(CN3CCCc4ccccc43)cc(=O)[nH]2)cc1 | ≤ 2 | 86.8 µM | > 86.8 µM | ≥ 43 µM | inactive
8 | Cc1c(CN2CCCc3ccccc32)nc(SCc2ccc(C#N)cc2)[nH]c1=O | 7 | 13 µM | > 13 µM | 1.78 µM | inactive
9 | Cc1c(CN2CCCc3ccccc32)nc(SCC(=O)c2ccc(Cl)cc2)[nH]c1=O | 19 | 42.1 µM | > 42.1 µM | 2.16 µM | inactive
10 | CCc1c(CN2CCCc3ccccc32)nc(SCC(=O)c2ccc([N+](=O)[O-])cc2)[nH]c1=O | 56 | 111 µM | > 111 µM | 1.98 µM | inactive
11 | COc1ccc(CSc2nc(CN3CCCc4ccccc43)cc(=O)[nH]2)cc1 | 7 | 181 µM | > 181 µM | 25.1 µM | inactive
12 | Cc1c(CN2CCCc3ccccc32)nc(SCc2ccccc2)[nH]c1=O | < 1 | 6.69 µM | > 6.69 µM | > 6.69 µM | inactive
13 | CCc1c(CN2CCCc3ccccc32)nc(SCc2ccc(C)cc2)[nH]c1=O | < 29 | 160 µM | > 160 µM | ≥ 5.42 µM | inactive
14 | O=c1cc(CN2CCCc3ccccc32)nc(SCc2ccccc2)[nH]1 | ≤ 3 | 94.2 µM | > 94.2 µM | ≥ 32.2 µM | inactive
15 | Cc1ccnc2c1NC(=O)c1cccnc1N2C1CC1 [NEVIRAPINE] |  | > 15 µM |  |  | 
16 | CCc1c(CN2CCCc3ccccc32)nc(SCC(=O)c2ccc(C)cc2)[nH]c1=O | 271 | 288 µM | > 288 µM | 1.06 µM | inactive
17 | O=C(CSc1nc(CN2CCCc3ccccc32)cc(=O)[nH]1)c1ccc([N+](=O)[O-])cc1 | < 1 | 209 µM | > 209 µM | > 209 µM | inactive
18 | Cc1c(CN2CCCc3ccccc32)nc(SCC(=O)c2ccc([N+](=O)[O-])cc2)[nH]c1=O | ≤ 8 | 23.7 µM | > 23.7 µM | ≥ 3.13 µM | inactive
19 | O=C1Nc2ccc(Cl)cc2[C@@](C#CC2CC2)(C(F)(F)F)O1 [EFAVIRENZ] | > 1430 | > 6.34 µM |  |  | 
20 | CCc1c(CN2CCCc3ccccc32)nc(SCc2ccc(OC)cc2)[nH]c1=O | 244 | 147 µM | > 147 µM | 0.59 µM | inactive
21 | CCc1c(CN2CCCc3ccccc32)nc(SCC(=O)c2ccc(Cl)cc2)[nH]c1=O | 249 | 275 µM | > 275 µM | 1.01 µM | inactive
22 | Cc1cn([C@H]2C[C@H](N=[N+]=[N-])[C@@H](CO)O2)c(=O)[nH]c1=O [ZIDOVUDINE] | > 6190 | > 93.5 µM |  |  | 

Row | SMILES | selectivity ratio [1] | CC50 at 120 h [2] | EC50 [3] | EC50 [4] | inhibition [5]
23 | CCc1c(CN2CCCc3ccccc32)nc(SCc2ccc(C#N)cc2)[nH]c1=O | 125 | 59.7 µM | > 59.7 µM | 0.48 µM | inactive
24 | O=c1cc(CN2CCCc3ccccc32)nc(SCc2ccc(F)cc2)[nH]1 | 6 | 182 µM | > 182 µM | 29.7 µM | inactive
25 | Cc1c(CN2CCCc3ccccc32)nc(SCC(=O)c2ccc(C#N)cc2)[nH]c1=O | 6 | 44.5 µM | > 44.5 µM | 7.35 µM | inactive
26 | O=c1cc(CN2CCCc3ccccc32)nc(SCc2ccc(Cl)cc2)[nH]1 | < 1 | > 53.6 µM | > 53.6 µM | > 53.6 µM | inactive
27 | Cc1c(CN2CCCc3ccccc32)nc(SCc2ccc(F)cc2)[nH]c1=O | < 1 | 8.67 µM | > 8.67 µM | > 8.67 µM | inactive
28 | Cc1c(CN2CCCc3ccccc32)nc(SCC(=O)c2ccc(F)cc2)[nH]c1=O | 34 | 15.4 µM | > 15.4 µM | 0.46 µM | inactive
29 | O=C(CSc1nc(CN2CCCc3ccccc32)cc(=O)[nH]1)c1ccccc1 | 6 | 153 µM | > 153 µM | 24.6 µM | inactive
30 | O=c1cc(CN2CCCc3ccccc32)nc(SCc2ccc([N+](=O)[O-])cc2)[nH]1 | ≤ 2 | 73.9 µM | > 73.9 µM | ≥ 49.5 µM | inactive
31 | COc1ccc(CSc2nc(CN3CCCc4ccccc43)c(C)c(=O)[nH]2)cc1 | 93 | 59.6 µM | > 59.6 µM | 0.64 µM | inactive
32 | CCc1c(CN2CCCc3ccccc32)nc(SCC(=O)c2ccc(C#N)cc2)[nH]c1=O | 109 | 115 µM | > 115 µM | 1.06 µM | inactive
33 | CCc1c(CN2CCCc3ccccc32)nc(SCc2ccc(F)cc2)[nH]c1=O | < 1 | 133 µM | > 133 µM | > 133 µM | inactive
34 | Cc1c(CN2CCCc3ccccc32)nc(SCC(=O)c2ccccc2)[nH]c1=O | 31 | 12.2 µM | > 12.2 µM | 0.39 µM | inactive
35 | Cc1ccc(C(=O)CSc2nc(CN3CCCc4ccccc43)cc(=O)[nH]2)cc1 | 6 | 156 µM | > 156 µM | 28 µM | inactive
36 | Cc1ccc(CSc2nc(CN3CCCc4ccccc43)cc(=O)[nH]2)cc1 | < 1 | 64.3 µM | > 64.3 µM | > 64.3 µM | inactive
37 | CCc1c(CN2CCCc3ccccc32)nc(SCc2ccc(Cl)cc2)[nH]c1=O | ≤ 25 | 135 µM | > 135 µM | ≥ 5.42 µM | inactive
38 | Cc1c(CN2CCCc3ccccc32)nc(SCc2ccc(Cl)cc2)[nH]c1=O | ≤ 29 | 65.5 µM | > 65.5 µM | ≥ 2.25 µM | inactive
39 | COc1ccc(C(=O)CSc2nc(CN3CCCc4ccccc43)cc(=O)[nH]2)cc1 | 7 | 160 µM | > 160 µM | 24 µM | inactive
40 | CCc1c(CN2CCCc3ccccc32)nc(SCc2ccc([N+](=O)[O-])cc2)[nH]c1=O | 188 | 195 µM | > 195 µM | 1.03 µM | inactive
41 | N#Cc1ccc(C(=O)CSc2nc(CN3CCCc4ccccc43)cc(=O)[nH]2)cc1 | > 1 | > 197 µM | > 197 µM | > 197 µM | inactive
42 | O=C(CSc1nc(CN2CCCc3ccccc32)cc(=O)[nH]1)c1ccc(Cl)cc1 | < 1 | 75.6 µM | > 75.6 µM | > 75.6 µM | inactive
43 | CCc1c(CN2CCCc3ccccc32)nc(SCc2ccccc2)[nH]c1=O | < 1 | 4.8 µM | > 4.8 µM | > 4.8 µM | inactive
